High-throughput results deposited in PubChem BioAssay by several laboratories.
TMEM16A inh – TMEM16A chloride channel inhibitors, primary screen, cell-based, HTS; Anoctamin-1 (Mus musculus), Q8BHY3; HEK293 TMEM16A/YFP iodide influx fluorescence, ionomycin; normalized B-score (activity score, 25-100; higher = stronger inhibition) at 10 µM; 310,000 compounds, 1.2% hits; AID 588511, 2011;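 active = ratio plate-corrected score three or more library SD toward inhibition, starting fluorescence score within five deviations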;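 note: score derived from kinetic fluorescence span divided by baseline fluorescence per well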
Target sequence (Q8BHY3 whole entry, looked up): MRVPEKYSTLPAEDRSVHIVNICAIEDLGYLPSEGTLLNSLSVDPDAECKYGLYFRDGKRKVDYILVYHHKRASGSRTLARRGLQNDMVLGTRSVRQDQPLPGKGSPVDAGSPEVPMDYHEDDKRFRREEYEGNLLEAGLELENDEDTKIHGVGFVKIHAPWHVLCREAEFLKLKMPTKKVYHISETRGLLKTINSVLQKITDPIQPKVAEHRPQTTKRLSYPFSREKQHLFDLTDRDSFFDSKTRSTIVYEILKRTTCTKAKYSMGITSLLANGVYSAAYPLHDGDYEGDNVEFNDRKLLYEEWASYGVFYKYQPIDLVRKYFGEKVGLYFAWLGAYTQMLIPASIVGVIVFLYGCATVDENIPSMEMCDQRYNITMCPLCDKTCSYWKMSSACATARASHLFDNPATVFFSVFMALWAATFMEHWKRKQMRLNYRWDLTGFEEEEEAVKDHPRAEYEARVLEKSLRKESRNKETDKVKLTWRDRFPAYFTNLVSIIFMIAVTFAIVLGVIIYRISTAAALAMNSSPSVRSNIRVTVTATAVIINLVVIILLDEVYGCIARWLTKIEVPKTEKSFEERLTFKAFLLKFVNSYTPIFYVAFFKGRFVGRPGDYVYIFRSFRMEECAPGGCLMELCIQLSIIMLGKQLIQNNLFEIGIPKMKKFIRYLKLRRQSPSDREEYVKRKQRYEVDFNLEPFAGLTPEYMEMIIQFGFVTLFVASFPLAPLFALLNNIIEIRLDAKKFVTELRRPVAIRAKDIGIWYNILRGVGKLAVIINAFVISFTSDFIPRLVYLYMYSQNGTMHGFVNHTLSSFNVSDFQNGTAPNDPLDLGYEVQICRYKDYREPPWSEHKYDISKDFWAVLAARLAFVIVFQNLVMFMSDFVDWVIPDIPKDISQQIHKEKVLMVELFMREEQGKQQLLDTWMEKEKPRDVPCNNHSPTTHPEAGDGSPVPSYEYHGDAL
CSC inhib – cancer stem cell viability inhibitors, primary screen, luminescence | cancer stem cell-like cells viability | 300,000 compounds, 1.1% hits | inhibition, % at 7.5 µM; in the data active = inhibition above about 75%; tested in HMLE shEcad cells
MC4R antag cAMP – MC4R antagonists of cAMP signaling, primary screen, cell-based, TR-FRET, antagonist arm of biased-ligand search. 360,000 compounds, 0.48% hits. inhibition, % at 6.5 µM. MC4R-expressing cells, MTII-stimulated cAMP, LANCE TR-FRET. Melanocortin receptor 4 (Homo sapiens), P32245;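 active = inhibition above its plate's cutoff, the mean of tested wells on that plate plus 3 SD, cut at about 29% in these data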;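 note: 0% = Melanotan II alone and 100% = Melanotan II plus saturating MCL0020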
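system = U2OS cells with stable human MC4R expression | also added = Melanotan II challenge after compound preincubation | dosing = one concentration, 6.5 µM nominal | incubation = compound 30 min, challenge 1 h, detection 1 h | measured by = TR-FRET with Eu-cAMP and labeled anti-cAMP, 671 nm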
MC4R barr agon – MC4R agonists recruiting beta-arrestin, primary screen, cell-based, luminescence, agonist arm of biased-ligand search; Melanocortin receptor 4 (Homo sapiens), P32245; U2OS MC4R beta-arrestin complementation; percent of melanotan II response, DMSO zero; activation, % at 8.9 µM; 360,000 compounds, 0.98% hits; AID 540308, 2011;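 active = activation above a per-plate cutoff, the mean activation of sample wells on that plate plus 3 SD, cut at about 8% in these data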
ANO1 activ – TMEM16A chloride channel activators or potentiators, primary screen, cell-based, HTS; Anoctamin-1 (Mus musculus), Q8BHY3; HEK293 TMEM16A/YFP-H148Q/I152L, iodide quench fluorescence; stronger effect = lower value; B-score at 10 µM; 340,000 compounds, 0.3% hits; AID 623877, 2012;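 active = fluorescence-ratio B-score plate-corrected deviation score at least 3 library SD below zero, with starting fluorescence score within 5 deviations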;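 note: channel opened by trigger with iodide after compound preincubation; score built on the fluorescence ratio of max minus min over baseline; more negative score means more quench and so TMEM16A activation or potentiation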
Beta apoptosis – inhibitors of cytokine-induced beta cell apoptosis, primary screen, luminescence; AID 435005, 2010; protection from apoptosis, % (concentration not given with the values); INS-1E cytokine-induced death, ATP luminescence, 48 h; percent of positive-control rescue, neutral wells zero; 300,000 compounds, 0.8% hits;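 active = Every replicate reaches about 75%, or at least half do and their mean reaches it too, limit read from the data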;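 note: 0% = cytokine-treated negative control wells and 100% = positive control rescue; higher means more ATP so stronger rescue from cytokine killing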
TMEM16A reconf – TMEM16A chloride channel inhibitors, confirmation, cell-based, re-confirmation | shares compounds with TMEM16A inh | HEK293 TMEM16A/YFP-H148Q, iodide quench fluorescence; ionomycin added to raise cell calcium | inhibition, % at 10 µM | 2,300 compounds, 39% hits | AID 652189, 2013;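 active = mean duplicate percent inhibition, scaled so buffer wells are 0 and the reference blocker 100, over three buffer SD above buffer mean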
TMEM16A Ca cntr – calcium mobilization in TMEM16A/YFP HEK293 cells, confirmation, counter-screen for TMEM16A inhibitor project; Fluo4 calcium mobilization; shares compounds with TMEM16A inh; calcium response (% of ionomycin), % at 10 µM; 2,300 compounds, 2% hits; AID 652231, 2013;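 active = duplicate-averaged calcium signal over 20% of the ionomycin maximum, relative to buffer baseline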;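 note: each well's signal is peak minus trough fluorescence divided by its pre-addition baseline; 0% = buffer wells and 100% = ionomycin wells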
YFP-HEK293 quench – iodide YFP quench changes in parental YFP-HEK293, counter-screen for TMEM16A inhibitor project, cell-based. shares compounds with TMEM16A inh. ionomycin. YFP ratio F(max-min)/F0 at 10 µM. 2,300 tested, under 10 active. AID 652233, 2013;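 active = yellow fluorescent protein signal ratio exceeding the buffer control mean by over 5 SD of those controls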;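 note: ratio is mean of duplicate wells from kinetic YFP trace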
ClC-1 rat inh – ClC-1 chloride channel inhibition, selectivity assay for TMEM16A inhibitor project, cell-based, voltage-dependent ClC-1; shares compounds with TMEM16A inh; CHO ClC-1-YFP, iodide influx fluorescence quench; iodide control reads 0, buffer control 100; ratio percent, % at 10 µM; 2,300 tested, under 10 active;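 active = duplicate-mean ratio percent above the mean of iodide-only control wells, which defines zero, plus 5 of their SD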;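 note: higher percent means stronger block of ClC-1 iodide influx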
Numbers without * were called inactive; ! = a repeat was not active. Most compounds without a hit are left out; they make up all but 3.8% or so of the library.

Results for COc1ccc(/C=C/c2c(-c3ccc(OC)cc3)sc3ccc(N4CCOCC4)cc23)cc1 ?
TMEM16A inh: inactive; CSC inhib: 26; MC4R antag cAMP: 5; MC4R barr agon: -2; ANO1 activ: inactive; Beta apoptosis: 4

Results for Cc1c(O)cccc1C(=O)N[C@@H](CSc1ccccc1)[C@H](O)CN1C[C@H]2CCCC[C@H]2C[C@H]1C(=O)NC(C)(C)C ?
TMEM16A inh: 100*!; CSC inhib: 78*!; MC4R antag cAMP: 11; MC4R barr agon: 0; ANO1 activ: inactive; Beta apoptosis: 14; TMEM16A reconf: 41%*; TMEM16A Ca cntr: inactive; YFP-HEK293 quench: -1; ClC-1 rat inh: -2

How did COc1ccc(Oc2ccc3c(C(F)(F)F)cc(C(F)(F)F)nc3n2)cc1 do in these assays?
TMEM16A inh: inactive; CSC inhib: 2; MC4R antag cAMP: -9; MC4R barr agon: 4; ANO1 activ: inactive; Beta apoptosis: 8

How did Cc1ccc2nc(SCc3nc4c(cnn4-c4ccccc4)c(=O)[nH]3)[nH]c2c1 do in these assays?
TMEM16A inh: 25*; CSC inhib: 3; MC4R antag cAMP: -12; MC4R barr agon: 3; ANO1 activ: inactive; Beta apoptosis: 17; TMEM16A reconf: inactive; TMEM16A Ca cntr: inactive; YFP-HEK293 quench: -0.92; ClC-1 rat inh: -4

Results for C[C@H](CO)N1C[C@H](C)[C@@H](CN(C)Cc2ccncc2)Oc2ccc(NC(=O)CCCCCC(=O)Nc3ccccc3N)cc2C1=O ?
CSC inhib: -20; MC4R antag cAMP: 4; MC4R barr agon: 0; ANO1 activ: inactive; Beta apoptosis: -2

Results for O=C(c1cc(-c2ccccc2)on1)N1CCc2ccccc2C1 ?
TMEM16A inh: inactive; CSC inhib: 4; MC4R antag cAMP: 5; MC4R barr agon: 1; ANO1 activ: inactive; Beta apoptosis: 0

Results for Cc1ccc(CNC(=O)CC(C)S(=O)(=O)c2ccc3c(c2)NC(=O)C(C)S3)cc1 (centres undefined) ?
TMEM16A inh: 25*; CSC inhib: -2; MC4R antag cAMP: 13; MC4R barr agon: -2; ANO1 activ: inactive; Beta apoptosis: 4; TMEM16A reconf: 22%*; TMEM16A Ca cntr: inactive; YFP-HEK293 quench: -0.95; ClC-1 rat inh: -8

How did CCn1c(CNc2ccc(Cl)cc2)nnc1SCC(=O)OC1CCCCC1 do in these assays?
TMEM16A inh: 100*; CSC inhib: 19; MC4R antag cAMP: 9; MC4R barr agon: 0; ANO1 activ: inactive; Beta apoptosis: 3; TMEM16A reconf: 18%*; TMEM16A Ca cntr: inactive; YFP-HEK293 quench: -1.2; ClC-1 rat inh: -8

Results for Cc1nn(-c2ccc(NC(=O)c3ccncc3)cc2)c(C)c1Cl ?
TMEM16A inh: 25*; MC4R antag cAMP: 3; MC4R barr agon: -1; ANO1 activ: inactive; TMEM16A reconf: 18%*; TMEM16A Ca cntr: inactive; YFP-HEK293 quench: -0.89; ClC-1 rat inh: -2

Results for COc1ccc(-n2c(C)cc(C(=O)COC(=O)c3cc(NC(=O)c4cccs4)c(OC)c(OC)c3)c2C)cc1 ?
TMEM16A inh: inactive; MC4R antag cAMP: 2; MC4R barr agon: 0; ANO1 activ: inactive; Beta apoptosis: 1

What do the screens show for `Cc1ccccc1C1C(C#N)=C2N=C(N)c3c(sc4c3CCCCC4)N2C2=C1C(=O)CC(C)(C)C2` (centres undefined)?
TMEM16A inh: inactive; CSC inhib: 11; MC4R antag cAMP: 1; MC4R barr agon: -2; ANO1 activ: inactive; Beta apoptosis: -4; TMEM16A reconf: inactive; TMEM16A Ca cntr: inactive; YFP-HEK293 quench: -1.1; ClC-1 rat inh: 0

How did CC(C)(C)OC(=O)N1C[C@H](O)C[C@H]1C(=O)OCC(=O)c1ccc([N+](=O)[O-])cc1 do in these assays?
TMEM16A inh: inactive; CSC inhib: -17; MC4R antag cAMP: 7; MC4R barr agon: 1; ANO1 activ: inactive; Beta apoptosis: 6

What do the screens show for `O=C(NCCN1CCCCC1)c1cc(Cl)ccc1Cl`?
TMEM16A inh: inactive; CSC inhib: -4; MC4R antag cAMP: 0; MC4R barr agon: 0; ANO1 activ: inactive; Beta apoptosis: 0

How did CN1/C(=C\C(=O)COc2ccc3c(c2)OCO3)C(C)(C)c2ccccc21 do in these assays?
TMEM16A inh: inactive; CSC inhib: 112*; MC4R antag cAMP: 1; MC4R barr agon: 4; ANO1 activ: inactive; Beta apoptosis: 61; TMEM16A reconf: inactive; TMEM16A Ca cntr: inactive; YFP-HEK293 quench: -0.73; ClC-1 rat inh: 4

What do the screens show for `C=CCN(c1ccccc1)S(=O)(=O)c1cccc(C(=O)Nc2ccncc2)c1`?
TMEM16A inh: 100*; CSC inhib: -5; MC4R antag cAMP: -3; MC4R barr agon: -1; ANO1 activ: inactive; Beta apoptosis: -2; TMEM16A reconf: 20%*; TMEM16A Ca cntr: inactive; YFP-HEK293 quench: -1; ClC-1 rat inh: -7

What do the screens show for `CN(c1ccccc1)S(=O)(=O)c1ccc(NC(=O)c2ccc(-c3ccccc3)cc2)cc1`?
TMEM16A inh: inactive; CSC inhib: 15; MC4R antag cAMP: 18; MC4R barr agon: 6; ANO1 activ: inactive; Beta apoptosis: 31

Results for Cc1ccc(OCc2ccc(C(=O)N3CCCC3)o2)cc1C ?
TMEM16A inh: 25*; CSC inhib: -2; MC4R antag cAMP: 7; MC4R barr agon: 1; ANO1 activ: inactive; Beta apoptosis: -4; TMEM16A reconf: inactive; TMEM16A Ca cntr: inactive; YFP-HEK293 quench: -1.2; ClC-1 rat inh: -14

Results for O=C(NCc1nc2ccccc2[nH]1)C1=C[C@@H](c2ccc(C(F)(F)F)cc2)C[C@@H](OCCCCO)O1 ?
TMEM16A inh: inactive; CSC inhib: 5; MC4R antag cAMP: 1; MC4R barr agon: 1; ANO1 activ: inactive; Beta apoptosis: -7
